The values that follow come from ChEMBL document CHEMBL4184298, “Development of Potent Inhibitors of Receptor Tyrosine Kinases by Ligand-Based Drug Design and Target-Biased Phenotypic Screening” (J Med Chem, 2018).

pIC50: −log10 of the molar value. Active and inactive are the calls of the source. The calls are words filed in the database; no cut-off is given here.

The species named for experiment [1] is Mus musculus. Put plainly: Antiproliferative activity against mouse AXL-positive Breast cancer cells after 5 days by PrestoBlue assay. Type of experiment: functional. The procedure, abridged: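 Cell proliferation: AXL+ cells were exposed to 8-point half-log dilutions (0.03–100 μM). Viability was read with PrestoBlue reagent on day 5.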
Experiment [2] has as its target RAC-alpha serine/threonine-protein kinase (Homo sapiens, UniProt P31749). The experiment can be described thus: Inhibition of AKT (unknown origin) using poly [Glu, Try] 4:1 as substrate in presence of [gamma-33P]ATP. The procedure, abridged:
(§1)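 Radiometric assay on recombinant kinase: ³³P incorporation into the kinase substrate was measured and activity was expressed relative to a DMSO control.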

Experiment [3] has as its target T1, Aurora kinase A (Homo sapiens, UniProt O14965).
T1 sequence (O14965 whole entry): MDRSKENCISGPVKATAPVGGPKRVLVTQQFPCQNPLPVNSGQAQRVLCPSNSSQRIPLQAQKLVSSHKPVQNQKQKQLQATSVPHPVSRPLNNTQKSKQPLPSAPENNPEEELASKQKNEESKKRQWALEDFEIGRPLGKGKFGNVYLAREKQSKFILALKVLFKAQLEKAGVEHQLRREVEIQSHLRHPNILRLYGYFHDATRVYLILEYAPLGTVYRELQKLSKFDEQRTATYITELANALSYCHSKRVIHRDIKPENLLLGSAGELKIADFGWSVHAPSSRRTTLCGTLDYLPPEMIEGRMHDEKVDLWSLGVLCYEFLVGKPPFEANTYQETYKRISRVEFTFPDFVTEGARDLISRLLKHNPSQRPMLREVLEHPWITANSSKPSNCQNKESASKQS
The experiment can be described thus: Inhibition of human partial length Aurora A (E122 to K401 residues) expressed in mammalian expression system using poly [Glu, Try] 4:1 as substrate in presence of [gamma-33P]ATP. The gist of the method: as §1

Experiment [4] has as its target Mast/stem cell growth factor receptor Kit (Homo sapiens, UniProt P10721). Put plainly: Inhibition of wild-type human partial length KIT (I571 to D952 residues) expressed in bacterial expression system using poly [Glu, Try] 4:1 as substrate in presence of [gamma-33P]ATP. The gist of the method:
as §1

Experiment [5] concerns the target Hepatocyte growth factor receptor (Homo sapiens, UniProt P08581). The experiment can be described thus: Inhibition of wild-type human partial length MET (D1010 to S1367 residues) expressed in bacterial expression system using poly [Glu, Try] 4:1 as substrate in presence of [gamma-33P]ATP. The procedure, abridged: as §1
Experiment [6] addresses Proto-oncogene tyrosine-protein kinase Src (Homo sapiens, UniProt P12931). Put plainly: Inhibition of wild-type human partial length SRC (L240 to L536 residues) expressed in bacterial expression system using poly [Glu, Try] 4:1 as substrate in presence of [gamma-33P]ATP.
The target of experiment [7] is Vascular endothelial growth factor receptor 2 (Homo sapiens, UniProt P35968). Put plainly: Inhibition of wild-type human partial length VEGFR2 (R787 to P1253 residues) expressed in mammalian expression system using poly [Glu, Try] 4:1 as substrate in presence of [gamma-33P]ATP.
Chain of Vascular endothelial growth factor receptor 2 (P35968 whole entry, the tested form may be a part): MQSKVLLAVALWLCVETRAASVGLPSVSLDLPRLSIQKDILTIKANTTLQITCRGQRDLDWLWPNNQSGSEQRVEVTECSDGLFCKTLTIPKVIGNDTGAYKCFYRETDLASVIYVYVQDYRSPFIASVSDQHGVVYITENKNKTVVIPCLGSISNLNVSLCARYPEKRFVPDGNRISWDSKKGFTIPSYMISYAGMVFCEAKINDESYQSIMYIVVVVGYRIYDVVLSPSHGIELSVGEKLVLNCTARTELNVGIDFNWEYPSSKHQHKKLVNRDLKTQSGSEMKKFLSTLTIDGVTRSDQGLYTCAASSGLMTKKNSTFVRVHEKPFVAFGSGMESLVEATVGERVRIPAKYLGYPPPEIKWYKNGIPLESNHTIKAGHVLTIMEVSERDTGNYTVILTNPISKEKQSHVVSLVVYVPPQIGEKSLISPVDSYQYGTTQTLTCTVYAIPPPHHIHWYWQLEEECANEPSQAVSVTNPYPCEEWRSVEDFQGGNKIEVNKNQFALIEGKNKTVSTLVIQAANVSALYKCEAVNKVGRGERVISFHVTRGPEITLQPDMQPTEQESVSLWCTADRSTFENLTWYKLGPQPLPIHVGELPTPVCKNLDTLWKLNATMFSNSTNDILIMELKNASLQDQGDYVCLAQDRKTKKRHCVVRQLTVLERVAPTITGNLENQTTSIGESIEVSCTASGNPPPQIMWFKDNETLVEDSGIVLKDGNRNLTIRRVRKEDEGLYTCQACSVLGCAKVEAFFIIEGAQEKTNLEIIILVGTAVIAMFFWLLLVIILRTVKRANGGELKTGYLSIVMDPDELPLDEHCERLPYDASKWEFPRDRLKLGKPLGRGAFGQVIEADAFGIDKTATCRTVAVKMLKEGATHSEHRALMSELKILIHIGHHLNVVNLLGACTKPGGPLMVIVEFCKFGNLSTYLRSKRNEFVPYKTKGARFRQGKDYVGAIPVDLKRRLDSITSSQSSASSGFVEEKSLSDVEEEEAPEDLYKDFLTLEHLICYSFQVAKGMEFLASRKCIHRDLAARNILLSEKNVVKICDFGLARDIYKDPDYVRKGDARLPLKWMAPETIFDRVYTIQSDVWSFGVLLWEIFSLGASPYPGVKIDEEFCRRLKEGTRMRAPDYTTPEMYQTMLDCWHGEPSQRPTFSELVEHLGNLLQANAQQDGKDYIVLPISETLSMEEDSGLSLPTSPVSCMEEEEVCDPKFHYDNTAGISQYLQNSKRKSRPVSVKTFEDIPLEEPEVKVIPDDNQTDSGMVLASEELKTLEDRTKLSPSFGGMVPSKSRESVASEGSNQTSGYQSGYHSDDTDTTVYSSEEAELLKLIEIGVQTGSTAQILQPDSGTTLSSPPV
Experiment [8] deals with Serine/threonine-protein kinase mTOR (Homo sapiens, UniProt P42345). The experiment can be described thus: Inhibition of wild-type human partial length MTOR (L1382 to W2549 residues) expressed in mammalian expression system using poly [Glu, Try] 4:1 as substrate in presence of [gamma-33P]ATP. The gist of the method:
as §1

In experiment [9] the target is T2, Tyrosine-protein kinase receptor TYRO3 (Homo sapiens, UniProt Q06418).
T2 sequence (Q06418 whole entry): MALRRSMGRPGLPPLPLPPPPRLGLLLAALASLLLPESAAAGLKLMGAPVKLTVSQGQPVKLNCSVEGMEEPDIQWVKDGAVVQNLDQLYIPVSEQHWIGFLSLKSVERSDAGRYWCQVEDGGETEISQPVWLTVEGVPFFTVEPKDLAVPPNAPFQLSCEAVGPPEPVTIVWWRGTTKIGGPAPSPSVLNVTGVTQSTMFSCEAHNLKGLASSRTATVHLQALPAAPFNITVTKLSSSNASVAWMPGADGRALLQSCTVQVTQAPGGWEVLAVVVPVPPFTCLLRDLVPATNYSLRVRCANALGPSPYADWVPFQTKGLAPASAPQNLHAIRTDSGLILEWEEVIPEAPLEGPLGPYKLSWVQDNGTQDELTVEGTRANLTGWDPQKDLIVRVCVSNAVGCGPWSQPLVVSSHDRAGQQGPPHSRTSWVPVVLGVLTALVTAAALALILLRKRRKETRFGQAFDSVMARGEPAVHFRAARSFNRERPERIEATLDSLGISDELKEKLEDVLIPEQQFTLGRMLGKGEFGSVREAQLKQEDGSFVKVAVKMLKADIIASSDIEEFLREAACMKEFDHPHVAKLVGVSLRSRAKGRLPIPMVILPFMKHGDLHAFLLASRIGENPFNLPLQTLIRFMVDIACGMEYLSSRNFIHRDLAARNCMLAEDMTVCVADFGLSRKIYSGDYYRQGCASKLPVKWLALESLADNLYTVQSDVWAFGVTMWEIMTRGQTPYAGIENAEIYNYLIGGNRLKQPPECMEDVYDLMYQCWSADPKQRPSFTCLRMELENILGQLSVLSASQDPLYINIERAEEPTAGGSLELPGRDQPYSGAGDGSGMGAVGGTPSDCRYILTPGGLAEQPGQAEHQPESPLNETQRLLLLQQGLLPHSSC
The experiment can be described thus: Inhibition of wild-type human partial length TYRO3 (S497 to T814 residues) expressed in bacterial expression system using poly [Glu, Try] 4:1 as substrate in presence of [gamma-33P]ATP. The procedure, abridged: as §1

Chain of RAC-alpha serine/threonine-protein kinase (P31749 whole entry): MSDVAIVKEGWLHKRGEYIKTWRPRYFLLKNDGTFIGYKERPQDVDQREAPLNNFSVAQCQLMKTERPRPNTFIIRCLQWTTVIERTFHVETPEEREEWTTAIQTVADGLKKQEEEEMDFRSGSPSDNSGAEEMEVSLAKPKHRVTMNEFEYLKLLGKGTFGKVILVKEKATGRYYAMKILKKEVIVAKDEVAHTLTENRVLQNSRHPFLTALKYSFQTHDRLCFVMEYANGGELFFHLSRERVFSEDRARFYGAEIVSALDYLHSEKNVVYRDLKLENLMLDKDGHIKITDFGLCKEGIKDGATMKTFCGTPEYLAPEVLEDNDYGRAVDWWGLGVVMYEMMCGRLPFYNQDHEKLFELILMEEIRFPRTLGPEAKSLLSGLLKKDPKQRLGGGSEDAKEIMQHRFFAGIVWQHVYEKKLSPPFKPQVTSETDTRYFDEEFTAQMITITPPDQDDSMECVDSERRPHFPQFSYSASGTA
Chain of Mast/stem cell growth factor receptor Kit (P10721 whole entry, the tested form may be a part): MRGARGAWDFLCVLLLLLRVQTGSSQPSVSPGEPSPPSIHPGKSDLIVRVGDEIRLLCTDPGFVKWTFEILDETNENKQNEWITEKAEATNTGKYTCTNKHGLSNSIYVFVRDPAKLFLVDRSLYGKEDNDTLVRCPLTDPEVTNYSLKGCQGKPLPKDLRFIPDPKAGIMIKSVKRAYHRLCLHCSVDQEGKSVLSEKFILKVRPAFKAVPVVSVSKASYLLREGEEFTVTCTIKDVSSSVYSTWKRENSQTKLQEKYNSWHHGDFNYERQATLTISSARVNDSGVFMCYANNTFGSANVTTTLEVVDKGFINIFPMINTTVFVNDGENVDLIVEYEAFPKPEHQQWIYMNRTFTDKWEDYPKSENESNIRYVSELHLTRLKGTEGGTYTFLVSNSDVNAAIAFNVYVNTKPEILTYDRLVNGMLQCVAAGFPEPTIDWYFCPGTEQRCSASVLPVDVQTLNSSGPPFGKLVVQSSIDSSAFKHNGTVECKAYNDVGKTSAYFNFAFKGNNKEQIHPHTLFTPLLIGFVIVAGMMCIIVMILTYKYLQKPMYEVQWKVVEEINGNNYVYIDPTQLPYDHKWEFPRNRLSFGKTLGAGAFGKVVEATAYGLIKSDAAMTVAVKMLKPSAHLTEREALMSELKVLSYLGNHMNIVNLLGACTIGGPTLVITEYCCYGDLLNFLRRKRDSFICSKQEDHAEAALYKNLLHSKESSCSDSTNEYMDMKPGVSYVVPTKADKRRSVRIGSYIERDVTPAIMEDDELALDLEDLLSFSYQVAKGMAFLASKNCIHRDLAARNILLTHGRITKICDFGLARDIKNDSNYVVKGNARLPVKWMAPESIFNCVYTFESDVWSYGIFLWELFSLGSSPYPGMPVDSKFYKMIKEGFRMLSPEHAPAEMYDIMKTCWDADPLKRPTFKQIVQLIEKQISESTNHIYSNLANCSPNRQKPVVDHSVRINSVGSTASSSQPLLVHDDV
Chain of Proto-oncogene tyrosine-protein kinase Src (P12931 2-536 limits assumed): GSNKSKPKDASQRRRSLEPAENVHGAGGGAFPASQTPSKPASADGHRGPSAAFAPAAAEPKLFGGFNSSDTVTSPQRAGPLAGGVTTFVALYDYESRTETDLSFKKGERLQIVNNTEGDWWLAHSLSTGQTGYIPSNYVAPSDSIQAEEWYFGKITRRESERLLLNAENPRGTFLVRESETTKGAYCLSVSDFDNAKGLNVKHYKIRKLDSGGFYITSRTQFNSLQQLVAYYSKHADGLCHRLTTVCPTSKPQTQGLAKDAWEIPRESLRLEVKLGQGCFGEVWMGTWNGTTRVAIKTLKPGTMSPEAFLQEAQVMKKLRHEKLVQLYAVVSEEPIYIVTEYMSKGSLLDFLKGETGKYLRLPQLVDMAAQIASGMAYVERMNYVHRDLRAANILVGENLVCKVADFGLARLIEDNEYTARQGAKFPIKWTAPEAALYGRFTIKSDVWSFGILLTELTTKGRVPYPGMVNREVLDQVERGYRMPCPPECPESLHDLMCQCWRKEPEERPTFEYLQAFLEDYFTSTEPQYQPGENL
Chain of Hepatocyte growth factor receptor (P08581 whole entry, the tested form may be a part): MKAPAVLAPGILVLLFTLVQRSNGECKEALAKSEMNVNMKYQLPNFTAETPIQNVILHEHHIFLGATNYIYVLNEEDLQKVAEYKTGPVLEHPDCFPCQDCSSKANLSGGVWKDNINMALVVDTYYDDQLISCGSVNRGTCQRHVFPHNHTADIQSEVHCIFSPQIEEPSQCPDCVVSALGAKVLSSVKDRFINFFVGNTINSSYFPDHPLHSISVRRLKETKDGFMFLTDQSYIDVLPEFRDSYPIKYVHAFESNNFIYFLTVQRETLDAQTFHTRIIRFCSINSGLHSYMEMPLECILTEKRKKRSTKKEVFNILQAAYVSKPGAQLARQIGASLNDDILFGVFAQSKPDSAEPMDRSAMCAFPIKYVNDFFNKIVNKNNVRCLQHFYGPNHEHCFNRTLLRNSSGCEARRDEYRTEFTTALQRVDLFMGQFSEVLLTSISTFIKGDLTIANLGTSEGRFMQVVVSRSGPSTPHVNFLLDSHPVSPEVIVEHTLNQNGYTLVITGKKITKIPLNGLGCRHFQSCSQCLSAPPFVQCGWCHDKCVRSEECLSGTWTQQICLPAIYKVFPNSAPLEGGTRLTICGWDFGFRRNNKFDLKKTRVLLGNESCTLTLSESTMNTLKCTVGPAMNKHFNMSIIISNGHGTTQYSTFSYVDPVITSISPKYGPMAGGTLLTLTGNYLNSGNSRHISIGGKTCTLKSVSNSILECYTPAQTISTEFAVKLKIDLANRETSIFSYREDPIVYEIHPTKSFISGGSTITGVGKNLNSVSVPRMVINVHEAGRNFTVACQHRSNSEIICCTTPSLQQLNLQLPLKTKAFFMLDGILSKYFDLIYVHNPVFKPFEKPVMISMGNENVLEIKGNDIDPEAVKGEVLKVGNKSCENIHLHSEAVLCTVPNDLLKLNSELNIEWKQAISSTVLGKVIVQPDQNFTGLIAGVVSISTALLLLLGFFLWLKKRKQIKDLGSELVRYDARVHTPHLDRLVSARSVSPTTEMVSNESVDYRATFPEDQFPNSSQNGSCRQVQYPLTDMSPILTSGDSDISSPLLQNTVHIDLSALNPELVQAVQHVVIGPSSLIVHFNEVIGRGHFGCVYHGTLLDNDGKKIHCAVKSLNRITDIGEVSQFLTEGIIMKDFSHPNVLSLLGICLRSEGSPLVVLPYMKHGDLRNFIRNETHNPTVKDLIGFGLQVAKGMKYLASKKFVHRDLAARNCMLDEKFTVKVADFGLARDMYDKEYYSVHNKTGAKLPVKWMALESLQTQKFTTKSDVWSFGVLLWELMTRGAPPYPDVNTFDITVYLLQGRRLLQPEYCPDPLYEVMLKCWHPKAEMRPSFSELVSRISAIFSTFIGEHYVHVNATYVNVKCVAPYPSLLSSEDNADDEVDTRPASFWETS

For the compound `CNc1ncc2c(-c3ccc(N4CCNCC4)nc3)nn(Cc3cn(-c4ccccc4)nn3)c2n1`, the outcome in [1] was inactive.

Regarding `CNc1ncc2c(-c3ccc(N4CCNCC4)nc3)nn(Cc3cn(-c4ccc(Cl)cc4)nn3)c2n1`, the result in [1] was inactive.

In the case of `CNc1ncc2c(-c3ccc(N4CCNCC4)nc3)nn(Cc3cn(Cc4ccccc4)nn3)c2n1`, the result in experiment [1] was Active. The pIC50 in [2] was less than 5.00; in [3] it was 5.74; in [4], less than 5.00; in [5], less than 5.00; in [6], 6.00; in experiment [7], less than 5.00. For the same compound, the pIC50 in experiment [8] and in experiment [9] was less than 5.00 each time.

In the case of `CNc1ncc2c(-c3ccc(N4CCNCC4)nc3)nn(Cc3cn(C4CCCCC4O)nn3)c2n1` (stereo unspecified), in experiment [1], the result was inactive.

For `CNc1ccc(-c2nn(Cc3cn(Cc4ccccc4)nn3)c3nc(NC)ncc23)cn1`, the outcome in [1] was inactive.

For the compound `CNc1ncc2c(-c3cnc4[nH]ccc4c3)nn(Cc3cn(Cc4ccccc4)nn3)c2n1`, in experiment [1], the result was inactive.

Take `CNc1ncc2c(-c3ccc(N4CCNCC4)nc3)nn(Cc3cn(C4CCCC4O)nn3)c2n1` (stereo unspecified): in experiment [1], the outcome was inactive.

Consider `CNc1ncc2c(-c3ccc(N4CCNCC4)nc3)nn(Cc3cn(-c4ccc(OC)cc4)nn3)c2n1`, for which the outcome in experiment [1] was inactive.
